In experiment [1] the target is T1, NAD-dependent protein deacylase sirtuin-6 (Homo sapiens, UniProt Q8N6T7). Put plainly: Inhibition of N-terminal His-tagged human recombinant SIRT6 (13 to 308) expressed in Escherichia coli Rosetta2 cells assessed as FdL-1 peptide substrate deacetylation at 100 uM after 45 mins by Fluor-de-Lys assay.
Experiment [2] deals with T1, NAD-dependent protein deacylase sirtuin-6. The experiment can be described thus: Inhibition of human recombinant SIRT6 assessed as 7-amino-4-methylcoumarin labelled Arg-His-Lys-Lys(epsilon-acetyl) substrate deacetylation at 200 uM after 90 mins by Fluor-de-Lys assay. The gist of the method:
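Single-point screen at 200 μM in a commercial in vitro SIRT6 deacetylation activity kit with Fluor de Lys fluorescence read-out, reported as percent inhibition of deacetylation.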

The target is the same in experiment [3]. The experiment can be described thus: Inhibition of human recombinant SIRT6 assessed as 7-amino-4-methylcoumarin labelled Arg-His-Lys-Lys(epsilon-acetyl) substrate deacetylation after 90 mins by Fluor-de-Lys assay. The gist of the method: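 Commercial in vitro SIRT6 deacetylation kit with Fluor de Lys read-out. The IC50 was determined in two separate runs, each in triplicate, and reported as the average of the six measurements.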

Active and inactive are the calls of the source. The rule behind the calls is not given here. Square brackets hold non-standard residues; d marks the D form. Peptide text beside a SMILES is read from it. Lys(Thioacetyl) = CC(=S)NCCCC[C@H](N)C(=O)O

T1 sequence (Q8N6T7 whole entry): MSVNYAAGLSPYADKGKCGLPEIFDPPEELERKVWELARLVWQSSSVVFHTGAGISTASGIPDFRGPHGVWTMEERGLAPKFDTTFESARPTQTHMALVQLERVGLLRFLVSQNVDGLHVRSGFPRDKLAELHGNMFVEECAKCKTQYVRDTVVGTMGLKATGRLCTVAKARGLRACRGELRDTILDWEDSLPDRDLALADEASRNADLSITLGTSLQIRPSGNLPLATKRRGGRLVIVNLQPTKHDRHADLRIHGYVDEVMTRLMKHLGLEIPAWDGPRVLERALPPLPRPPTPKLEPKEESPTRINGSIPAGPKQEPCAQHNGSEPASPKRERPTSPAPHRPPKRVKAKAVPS

Take `Nc1cc2c(nc3c4ccccc4ccc3[n+]2-c2cccc3ccccc23)c2ccccc12`: the inhibition (in general, the percentage by which the read-out fell short of the control) in experiment [1] was determined as 25%.

Take `CC(=S)NCCCC[C@H](NC(=O)[C@@H]1CCCN(C(=O)OC(C)(C)C)C1)C(=O)N[C@@H](C)C(=O)O`: in experiment [2], the inhibition entry was “Active”. Take `CC(=O)N[C@@H](C)C(=O)N[C@@H](CCCCNC(C)=S)C(=O)N[C@@H](C)C(=O)O`: in experiment [2], the inhibition came to 54%. Take `CSCC[C@H](NC(=O)[C@@H](NC(=O)[C@H](CCCCNC(C)=S)NC(=O)[C@H](CC(=O)O)NC(=O)[C@@H](N)CO)[C@@H](C)O)C(=O)O` (H-SD[Lys(Thioacetyl)]TM-OH): the inhibition in experiment [2] was determined as 35%. The same measure, in the same setting: next, `CC(=O)N[C@@H](C)C(=O)N[C@@H](CCCCNC(=O)C=C(C)C)C(=O)N[C@@H](C)C(=O)O`: 26%.

For `CSCC[C@H](NC(=O)[C@H](CC(C)C)NC(=O)[C@H](CCCCNC(C)=S)NC(=O)[C@H](CCCCN)NC(=O)[C@@H](N)Cc1cnc[nH]1)C(=O)O` (H-HK[Lys(Thioacetyl)]LM-OH), the IC50 (usually the concentration needed to halve the response being measured) in experiment [3] was 78 µM. Also, the inhibition in experiment [2] amounted to 62%. For `O=C(C[n+]1ccc2ccccc2c1)c1ccc2ccc3ccccc3c2c1`, the inhibition in experiment [1] is 25%. The same measure, in the same setting: for `O=C1c2ccccc2C(=O)c2c(Nc3cc4c5c(ccc6c7ccc8c9c(cc(Nc%10cccc%11c%10C(=O)c%10ccccc%10C%11=O)c(c3c56)c97)-c3ccccc3C8=O)C(=O)c3ccccc3-4)cccc21` the value was 25%.

With `CC(=O)N[C@@H](C)C(=O)N[C@@H](CCCCNC(=O)CC(C)C)C(=O)N[C@@H](C)C(=O)O`, in experiment [2], the inhibition result is “Active”. Take `O=C1c2ccccc2C(=O)c2c1ccc(N1C(=O)c3ccccc3C1=O)c2-c1c(N2C(=O)c3ccccc3C2=O)ccc2c1C(=O)c1ccccc1C2=O`: in experiment [1], the inhibition came out at 25%.

Turning to `CC(=O)N[C@@H](C)C(=O)N[C@@H](CCCCNC(=S)CC(C)C)C(=O)N[C@@H](C)C(=O)O`, the inhibition entry in experiment [2] is “Active”. Consider `Nc1cc2c(nc3c4ccccc4c(N)cc3[n+]2-c2cccc3ccccc23)c2ccccc12`, for which the inhibition in experiment [1] was found to be 25%. The same measure, in the same setting: next, `CN1C[C@H](C(=O)N[C@]2(C)O[C@@]3(O)[C@@H]4CCCN4C(=O)[C@H](Cc4ccccc4)N3C2=O)C=C2c3cccc4[nH]cc(c34)C[C@H]21`: 25%. `CC(=[Se])NCCCC[C@H](NC(=O)OCc1ccccc1)C(=O)Nc1ccccc1`: the IC50 in experiment [3] was 285 µM. Moreover, the inhibition in experiment [2] turned out to be 62%. Turning to `CC(=S)NCCCC[C@H](NC(=O)OCc1ccccc1)C(=O)Nc1ccccc1`, the inhibition in experiment [2] was found to be 36%. For `CSCC[C@H](NC(=O)[C@H](CC(C)C)NC(=O)[C@H](CCCCNC(C)=S)NC(=O)[C@H](CCCCN)NC(=O)[C@H](C)N)C(=O)O` (H-AK[Lys(Thioacetyl)]LM-OH), in experiment [3], the IC50 was 47 µM. Also, in experiment [2], the inhibition amounted to 91%. Turning to `CC(=S)NCCCC[C@H](NC(=O)CCc1ccccc1)C(=O)N[C@@H](C)C(=O)O`, the inhibition entry in experiment [2] is “Active”.

For the compound `CC(=S)NCCCC[C@H](NC(=O)OCc1ccccc1)C(=O)NC1CCCCC1`, the inhibition result in experiment [2] was “Active”.
